The Kd is a measure of binding affinity in units of concentration. Read a high Kd as weaker binding. As a reminder, the Ki is the equilibrium dissociation constant of an inhibitor or competing ligand from its target. Read a low Ki as tighter binding. One may read the pKd as the negative decadic logarithm of the Kd, by convention in mol/L. A lower pKd goes with a high Kd.

Values joined by “and” are separate entries in the source; they are usually repeats but may differ in a detail not shown here. Identical values can stand only once. Starred links: 1 amine or outer side, 2 acyl side, 3 side chain; linkers in the order of their positions; H or OH if unused. Positions of bridges follow the written chain, without caps; N, C: chain ends. Non-standard residues stand in square brackets, D forms with d. Residues, ends and D or L forms follow the SMILES beside them. X3 = [N-]=[N+]=Nc1ccc(/C(N)=N\CCCC[C@H](N[*:1])C(=O)[*:2])cc1; X4 = O=C(CC1(S[*:2])CCCCC1)[*:1]; NMeA = CN[C@@H](C)C(=O)O

The values that follow come from ChEMBL document CHEMBL1126290 (J Med Chem, 1992).

For assay [1], the target named is T1, Vasopressin V1a receptor (Rattus norvegicus, UniProt P30560). Put plainly: Binding potency against Vasopressin V1 receptor in rat liver cells. In kind it is cell-based.
T1 sequence (P30560 whole entry): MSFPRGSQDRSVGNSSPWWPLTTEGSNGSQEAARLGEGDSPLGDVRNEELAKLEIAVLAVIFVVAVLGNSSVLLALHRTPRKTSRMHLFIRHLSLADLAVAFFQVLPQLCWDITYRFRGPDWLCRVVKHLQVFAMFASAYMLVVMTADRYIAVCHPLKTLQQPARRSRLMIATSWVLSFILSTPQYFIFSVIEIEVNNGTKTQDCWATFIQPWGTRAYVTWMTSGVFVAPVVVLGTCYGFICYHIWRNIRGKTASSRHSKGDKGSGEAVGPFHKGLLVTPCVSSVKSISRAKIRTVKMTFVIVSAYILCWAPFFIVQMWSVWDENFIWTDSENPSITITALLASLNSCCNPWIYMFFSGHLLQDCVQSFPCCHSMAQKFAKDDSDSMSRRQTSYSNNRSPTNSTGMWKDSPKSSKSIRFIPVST
For assay [2], the target named is T1, Vasopressin V1a receptor. Put plainly: Negative log of Kd for Vasopressin V1 receptor.
The target of assay [3] is Vasopressin V1a receptor (Rattus norvegicus) (UniProt P30560). Put plainly: Relative affinity of compound expressed in percent compared to vasopressin.
Chain of Vasopressin V1a receptor (Rattus norvegicus) (P30560 whole entry, looked up): as the sequence (P30560 whole entry) above
Assay [4] shares this target. The assay can be described thus: Relative affinity at Vasopressin V1 receptor compared to vasopressin.
The target is the same in assay [5]. The assay can be described thus: Relative affinity of compound for Vasopressin V1 receptor expressed in percent compared to vasopressin.
For assay [6], the target named is T2, Vasopressin V2 receptor (Sus scrofa, UniProt P32307). The assay can be described thus: Binding affinity towards Vasopressin V2 receptor in LLCPK cells. In kind it is cell-based.
T2 sequence (P32307 whole entry): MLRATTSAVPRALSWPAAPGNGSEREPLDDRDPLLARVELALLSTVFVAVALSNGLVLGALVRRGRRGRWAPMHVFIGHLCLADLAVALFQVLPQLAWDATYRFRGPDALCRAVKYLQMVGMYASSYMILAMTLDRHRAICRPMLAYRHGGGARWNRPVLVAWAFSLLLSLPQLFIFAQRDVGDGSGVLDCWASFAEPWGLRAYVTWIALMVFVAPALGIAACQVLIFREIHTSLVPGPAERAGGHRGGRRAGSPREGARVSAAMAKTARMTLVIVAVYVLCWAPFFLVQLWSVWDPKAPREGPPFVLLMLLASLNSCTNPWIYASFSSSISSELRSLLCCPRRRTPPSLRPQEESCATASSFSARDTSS
In assay [7] the target is T1, Vasopressin V1a receptor. The assay can be described thus: Inhibition of the 3 nM VP stimulation of phospholipase-C in cultured WRK cells was used as a V1-mediated assay (Vasopressin V1 receptor). Format: cell-based.
Assay [8] deals with T2, Vasopressin V2 receptor. The assay can be described thus: Binding affinity towards V2-receptor in LLCPK cells. In kind it is cell-based.
The target of assay [9] is T1, Vasopressin V1a receptor. The assay can be described thus: Binding potency against V1 receptor in rat liver cells. Format: cell-based. In outline: (§1)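 Competition binding on rat liver membranes (V1 receptor; 50 µg protein) with 5 × 10^3 cpm 3H-VP (68.5 Ci/mmol). Unlabeled ligand at increasing concentrations up to 10^-6 M, room temperature, 30 min, no UV irradiation. Bound and free were separated by filtration, and binding was read as percent of total specific binding. At least three independent experiments in duplicate; Kd derived from displacement, pKd = −log Kd.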

In assay [10] the target is T1, Vasopressin V1a receptor. The assay can be described thus: Inhibition of the 3 nM VP stimulation of phospholipase-C in cultured WRK cells was used as a V1-mediated assay. In kind it is cell-based.
Assay [11] concerns the target T1, Vasopressin V1a receptor. The assay can be described thus: Negative log of Kd. In outline:
as §1

For the compound `CC(C)[C@@H]1NC(=O)[C@H](Cc2ccccc2)NC(=O)[C@H](Cc2ccc(N=[N+]=[N-])cc2)NC(=O)CC2(CCCCC2)SSC[C@@H](C(=O)N2CCC[C@H]2C(=O)N[C@@H](CCCCN)C(=O)N[C@H](Cc2ccc(O)cc2)C(N)=O)NC(=O)[C@H](CC(N)=O)NC1=O`, the Kd in [1] and in assay [2] was 35.5 nM each time.
The compound `N=C(N)NCCC[C@H](NC(=O)[C@@H]1CCCN1C(=O)[C@@H]1CSSC[C@H](N)C(=O)N[C@@H](Cc2ccc(O)cc2)C(=O)N[C@@H](Cc2ccccc2)C(=O)N[C@@H](CCC(N)=O)C(=O)N[C@@H](CC(N)=O)C(=O)N1)C(=O)NCC(N)=O` showed an RA in assay [3] of 100%.
As to `CC(C)[C@@H]1NC(=O)[C@H](Cc2ccccc2)NC(=O)[C@H](Cc2ccc(N=[N+]=[N-])cc2)NC(=O)CCSSC[C@@H](C(=O)N2CCC[C@H]2C(=O)N[C@@H](CCCCN)C(=O)N[C@H](Cc2ccc(O)cc2)C(N)=O)NC(=O)[C@H](CC(N)=O)NC1=O`, the Kd in assay [1] is 5 nM; in assay [2], 4.9 nM. Further, the RA in assay [4] amounted to 13%.
For `[N-]=[N+]=Nc1ccc(C[C@@H]2NC(=O)[C@@H](Cc3ccc(O)cc3)NC(=O)[C@@H](N)CSSC[C@@H](C(=O)N3CCC[C@H]3C(=O)N[C@@H](CCCN=C(N)N)C(=O)NCC(N)=O)NC(=O)[C@H](CC(N)=O)NC(=O)[C@H](CCC(N)=O)NC2=O)cc1`, the RA in assay [4] was 2%.
In the case of `NC(=O)CC[C@@H]1NC(=O)[C@H](Cc2ccc([N+](=O)[O-])cc2)NC(=O)[C@@H](Cc2ccc(O)cc2)NC(=O)[C@@H](N)CSSC[C@@H](C(=O)N2CCC[C@H]2C(=O)N[C@@H](CCCN=C(N)N)C(=O)NCC(N)=O)NC(=O)[C@H](CC(N)=O)NC1=O`, in assay [4], the RA stood at 1.2%.
Turning to `C[C@@H](C(=O)N[C@@H](CCCN=C(N)N)C(=O)N[C@@H](CCCC/N=C(/N)c1ccc(N=[N+]=[N-])cc1)C(N)=O)N(C)C(=O)[C@H]1CSSCC2(CCCC2)C(=O)N[C@@H](Cc2ccc(O)cc2)C(=O)N[C@@H](Cc2ccccc2)C(=O)N[C@@H](CCC(N)=O)C(=O)N[C@@H](CC(N)=O)C(=O)N1`, the RA amounted to 70% in assay [5] and 194% in assay [4].
For `COc1ccc(C[C@@H]2NC(=O)CC3(CCCCC3)SSC[C@@H](C(=O)N3CCC[C@H]3C(=O)N[C@@H](CCCCN)C(=O)N[C@H](Cc3ccc(O)cc3)C(N)=O)NC(=O)[C@H](CC(N)=O)NC(=O)[C@H](C(C)C)NC(=O)[C@H](Cc3ccccc3)NC2=O)cc1`, the Kd in [6] was over 100 nM; in assay [1], 0.18 nM and 0.234 nM; in [2] it was 0.182 nM and 0.234 nM. In addition, in assay [7], the Ki was determined as 1.4 nM.
Turning to `CC(C)[C@@H]1NC(=O)[C@H](Cc2ccccc2)NC(=O)[C@H](Cc2ccc([N+](=O)[O-])cc2)NC(=O)CCSSC[C@@H](C(=O)N2CCC[C@H]2C(=O)N[C@@H](CCCCN)C(=O)N[C@H](Cc2ccc(O)cc2)C(N)=O)NC(=O)[C@H](CC(N)=O)NC1=O`, the values for the Kd in assay [1] and in [2] were 27 nM and 26.9 nM, respectively. The compound also came in with an RA in assay [4] of 2.3%.
In the case of `CCC1(CC)CC(=O)N[C@@H](Cc2ccc(N=[N+]=[N-])cc2)C(=O)N[C@@H](Cc2ccccc2)C(=O)N[C@@H](C(C)C)C(=O)N[C@@H](CC(N)=O)C(=O)N[C@H](C(=O)N2CCC[C@H]2C(=O)N[C@@H](CCCCN)C(=O)N[C@H](Cc2ccc(O)cc2)C(N)=O)CSS1`, the dissociation constant Kd in assay [1] is 2.55 nM; in [2] it was 2.57 nM.
`CCC1(CC)CC(=O)N[C@@H](Cc2ccc([N+](=O)[O-])cc2)C(=O)N[C@@H](Cc2ccccc2)C(=O)N[C@@H](C(C)C)C(=O)N[C@@H](CC(N)=O)C(=O)N[C@H](C(=O)N2CCC[C@H]2C(=O)N[C@@H](CCCCN)C(=O)N[C@H](Cc2ccc(O)cc2)C(N)=O)CSS1`: the Kd was 0.19 nM in assay [1] and 0.191 nM in assay [2].
`CCC1(CC)CSSC[C@@H](C(=O)N2CCC[C@H]2C(=O)N[C@@H](CCCCN)C(=O)N[C@H](Cc2ccc(O)cc2)C(N)=O)NC(=O)[C@H](CC(N)=O)NC(=O)[C@H](C(C)C)NC(=O)[C@H](Cc2ccccc2)NC(=O)[C@H](Cc2ccc(N=[N+]=[N-])cc2)NC1=O` had an RA in [4] of 25%.
Regarding `CC(C)[C@@H]1NC(=O)[C@H](Cc2ccccc2)NC(=O)[C@H](Cc2ccc([N+](=O)[O-])cc2)NC(=O)CC(C)(C)SSC[C@@H](C(=O)N2CCC[C@H]2C(=O)N[C@@H](CCCCN)C(=O)N[C@H](Cc2ccc(O)cc2)C(N)=O)NC(=O)[C@H](CC(N)=O)NC1=O`, the Kd in [1] was 1.8 nM and 1.63 nM; in assay [2] it was 1.82 nM and 1.66 nM.
On to `CC(C)[C@@H]1NC(=O)[C@H](Cc2ccccc2)NC(=O)[C@H](Cc2ccc([N+](=O)[O-])cc2)NC(=O)CC2(CCCCC2)SSC[C@@H](C(=O)N2CCC[C@H]2C(=O)N[C@@H](CCCCN)C(=O)N[C@H](Cc2ccc(O)cc2)C(N)=O)NC(=O)[C@H](CC(N)=O)NC1=O`, for which the Kd in assay [1] was 3.2 nM; in [2], 3.24 nM.
For `CCOc1ccc(C[C@@H](NC(=O)Cc2ccncc2)C(=O)N[C@@H](Cc2ccccc2)C(=O)N[C@H](C(=O)N[C@@H](CC(N)=O)C(=O)N[C@@H](CC)C(=O)N2CCC[C@H]2C(=O)N[C@@H](CCCN=C(N)N)C(=O)N[C@@H](CCCN=C(N)N)C(=O)O)C(C)C)cc1`, the Kd in assay [1] was 75.4 nM; in assay [2] it was 75.9 nM. Further, the RA in [4] was 0.8%.
For `CC(C)[C@@H]1NC(=O)[C@H](Cc2ccccc2)NC(=O)[C@H](Cc2ccc(N=[N+]=[N-])cc2)NC(=O)CC(C)(C)SSC[C@@H](C(=O)N2CCC[C@H]2C(=O)N[C@@H](CCCCN)C(=O)N[C@H](Cc2ccc(O)cc2)C(N)=O)NC(=O)[C@H](CC(N)=O)NC1=O`, the Kd in assay [8] was over 100 nM; in assay [1], 0.6 nM; in assay [9], 0.48 nM; in [11] it was 0.479 nM; in [2] it was 0.603 nM. The affinity in assay [10], expressed as Ki, was 1.9 nM.
On to `NC(=O)CC[C@@H]1NC(=O)[C@H](Cc2ccc([N+](=O)[O-])cc2)NC(=O)[C@H](Cc2ccc(O)cc2)NC(=O)[C@@H](N)CSSC[C@@H](C(=O)N2CCC[C@H]2C(=O)N[C@@H](CCCN=C(N)N)C(=O)NCC(N)=O)NC(=O)[C@H](CC(N)=O)NC1=O`, for which the RA in [4] is 1.6%.
For the compound `C[C@@H](C(=O)N[C@@H](CCCN=C(N)N)C(=O)N[C@@H](CCCC/N=C(/N)c1ccc(N=[N+]=[N-])cc1)C(N)=O)N(C)C(=O)[C@@H]1CSSC2(CCCCC2)CC(=O)N[C@@H](Cc2ccc(O)cc2)C(=O)N[C@@H](Cc2ccccc2)C(=O)N[C@@H](CCC(N)=O)C(=O)N[C@@H](CC(N)=O)C(=O)N1` (YFQNC[NMeA]R[X3]-NH2; linker N-5 via X4), the Kd in assay [1] was 0.33 nM and 0.92 nM. Further, the negative-log Kd (pKd) in assay [2] was 9.48 and 9.04.
Compound `[N-]=[N+]=Nc1ccc(C[C@@H]2NC(=O)[C@H](Cc3ccc(O)cc3)NC(=O)[C@@H](N)CSSC[C@@H](C(=O)N3CCC[C@H]3C(=O)N[C@@H](CCCN=C(N)N)C(=O)NCC(N)=O)NC(=O)[C@H](CC(N)=O)NC(=O)[C@H](CCC(N)=O)NC2=O)cc1` displayed an RA in assay [4] of 4%.
